This is an account of results in paper PMC2196299 (The Journal of Experimental Medicine, 1997).

One test concerns the target T1, murine TAP (Mus musculus, UniProt P21958+P36371).
T1 sequence (P21958 1-724): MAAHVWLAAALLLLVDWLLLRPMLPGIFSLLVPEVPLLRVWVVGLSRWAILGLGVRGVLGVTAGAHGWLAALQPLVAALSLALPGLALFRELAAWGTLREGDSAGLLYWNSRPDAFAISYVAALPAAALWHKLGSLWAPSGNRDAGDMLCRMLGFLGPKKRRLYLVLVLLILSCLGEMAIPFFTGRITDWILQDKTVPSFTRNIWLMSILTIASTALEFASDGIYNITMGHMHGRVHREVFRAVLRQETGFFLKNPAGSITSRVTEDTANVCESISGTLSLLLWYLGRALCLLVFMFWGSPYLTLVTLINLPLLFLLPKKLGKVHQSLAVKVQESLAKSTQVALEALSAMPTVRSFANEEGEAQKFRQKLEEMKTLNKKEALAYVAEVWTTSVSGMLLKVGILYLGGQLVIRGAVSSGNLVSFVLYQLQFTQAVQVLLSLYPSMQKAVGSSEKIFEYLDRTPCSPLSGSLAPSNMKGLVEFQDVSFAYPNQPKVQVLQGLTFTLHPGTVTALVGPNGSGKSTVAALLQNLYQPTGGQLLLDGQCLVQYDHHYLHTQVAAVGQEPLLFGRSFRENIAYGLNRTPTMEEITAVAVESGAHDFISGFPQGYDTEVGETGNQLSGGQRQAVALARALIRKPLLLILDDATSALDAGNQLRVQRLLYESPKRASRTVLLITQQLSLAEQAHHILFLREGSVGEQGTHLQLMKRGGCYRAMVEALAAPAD
T1 sequence (P36371 1-702): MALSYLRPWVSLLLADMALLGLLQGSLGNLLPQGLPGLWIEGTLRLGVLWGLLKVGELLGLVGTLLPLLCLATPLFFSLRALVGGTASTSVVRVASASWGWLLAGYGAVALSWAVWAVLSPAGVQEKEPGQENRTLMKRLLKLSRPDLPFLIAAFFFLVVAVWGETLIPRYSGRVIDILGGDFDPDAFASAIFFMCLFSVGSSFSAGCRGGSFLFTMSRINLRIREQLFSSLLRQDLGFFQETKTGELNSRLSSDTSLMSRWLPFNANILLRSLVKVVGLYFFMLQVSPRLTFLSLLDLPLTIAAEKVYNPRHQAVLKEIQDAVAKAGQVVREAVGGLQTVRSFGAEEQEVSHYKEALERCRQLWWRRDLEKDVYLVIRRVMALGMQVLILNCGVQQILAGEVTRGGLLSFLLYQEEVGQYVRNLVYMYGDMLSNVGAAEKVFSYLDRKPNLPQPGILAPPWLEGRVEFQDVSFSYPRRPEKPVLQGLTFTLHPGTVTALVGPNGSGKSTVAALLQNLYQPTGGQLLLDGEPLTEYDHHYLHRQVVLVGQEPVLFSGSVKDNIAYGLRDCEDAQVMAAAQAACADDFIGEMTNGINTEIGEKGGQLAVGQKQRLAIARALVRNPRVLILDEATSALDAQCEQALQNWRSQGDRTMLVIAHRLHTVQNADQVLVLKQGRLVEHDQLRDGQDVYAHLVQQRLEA
The note with it: cited from earlier work.

For another test, the target named is T2, human TAP (Homo sapiens, UniProt Q03518+Q03519).
T2 sequence (Q03518 1-748): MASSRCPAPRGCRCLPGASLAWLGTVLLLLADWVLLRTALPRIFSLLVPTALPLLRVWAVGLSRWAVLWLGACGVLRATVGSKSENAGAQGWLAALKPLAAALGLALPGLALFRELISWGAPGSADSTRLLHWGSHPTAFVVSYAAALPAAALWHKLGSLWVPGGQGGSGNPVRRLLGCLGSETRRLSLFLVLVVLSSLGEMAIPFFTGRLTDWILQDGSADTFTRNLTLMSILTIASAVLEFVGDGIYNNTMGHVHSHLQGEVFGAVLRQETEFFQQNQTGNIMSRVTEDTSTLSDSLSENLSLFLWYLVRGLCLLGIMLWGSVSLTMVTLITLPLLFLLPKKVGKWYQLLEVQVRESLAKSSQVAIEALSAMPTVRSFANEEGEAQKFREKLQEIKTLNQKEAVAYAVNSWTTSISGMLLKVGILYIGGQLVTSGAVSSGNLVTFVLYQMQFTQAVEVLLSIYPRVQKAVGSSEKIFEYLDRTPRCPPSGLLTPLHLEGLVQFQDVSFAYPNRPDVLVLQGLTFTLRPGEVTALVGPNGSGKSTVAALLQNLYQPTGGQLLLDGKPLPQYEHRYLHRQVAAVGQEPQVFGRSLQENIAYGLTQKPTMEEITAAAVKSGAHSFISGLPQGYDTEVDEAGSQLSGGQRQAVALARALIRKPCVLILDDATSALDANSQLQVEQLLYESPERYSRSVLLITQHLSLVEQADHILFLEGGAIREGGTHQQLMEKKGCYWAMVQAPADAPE
T2 sequence (Q03519 1-686): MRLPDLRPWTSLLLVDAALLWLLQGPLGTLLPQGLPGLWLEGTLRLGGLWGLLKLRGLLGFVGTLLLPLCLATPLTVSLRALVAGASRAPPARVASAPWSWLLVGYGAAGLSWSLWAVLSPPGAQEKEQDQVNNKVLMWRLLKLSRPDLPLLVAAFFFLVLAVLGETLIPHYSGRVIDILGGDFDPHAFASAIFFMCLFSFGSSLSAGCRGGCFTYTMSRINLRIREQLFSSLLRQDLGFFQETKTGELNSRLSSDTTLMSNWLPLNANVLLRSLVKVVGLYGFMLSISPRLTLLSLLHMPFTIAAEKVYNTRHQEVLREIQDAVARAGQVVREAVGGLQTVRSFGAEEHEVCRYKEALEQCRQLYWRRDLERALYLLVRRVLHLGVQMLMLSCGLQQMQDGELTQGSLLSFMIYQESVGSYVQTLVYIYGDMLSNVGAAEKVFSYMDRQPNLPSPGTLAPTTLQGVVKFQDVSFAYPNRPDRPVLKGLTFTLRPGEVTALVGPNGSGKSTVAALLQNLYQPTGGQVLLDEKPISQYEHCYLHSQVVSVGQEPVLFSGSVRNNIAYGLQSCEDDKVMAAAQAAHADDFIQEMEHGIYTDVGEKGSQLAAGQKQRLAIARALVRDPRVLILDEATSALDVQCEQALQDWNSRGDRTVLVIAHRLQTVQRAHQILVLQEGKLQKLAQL
The experiment in a line: TAP-dependent peptide translocation assay in SLO-permeabilized human cells. The test is classed as cell-based. Put shortly: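 Hmy2.C1R cells washed in KCl/Hepes transport buffer (pH 7.3) at 4°C, then permeabilized with streptolysin O (2 U/ml, 10 min, 37°C). 10^6 cells/sample incubated 10 min at 37°C with chloramine T-iodinated peptide library, ATP-generating system and test compound (3.3 μM, or a concentration series). Stopped with ice-cold EDTA/azide buffer, NP-40 lysed, Con A–Sepharose capture, γ counting. Percent of no-inhibitor transport, duplicates.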

A further test deals with T3, human TAP1+2 (Homo sapiens, UniProt Q03518+Q03519).
T3 sequence (Q03518 1-748): T2 sequence (Q03518 1-748)
T3 sequence (Q03519 1-686): T2 sequence (Q03519 1-686)
The class given is binding.

For rICP47: recombinant ICP47 from HSV-1, the “ability to block or inhibit mouse TAP” value with murine TAP is recorded as “unable to block”.
Take “ICP47: herpes simplex virus immediate early protein, 87–amino acid cytosolic polypeptide, inhibitor of TAP”: the “ability to block or inhibit mouse TAP” value in the test with murine TAP was “inability”.
“1–35: peptide corresponding to residues 1–35 of ICP47”: the “concentration at which full inhibition had just been reached” value with human TAP (human cell line Hmy2.C1R, chosen for the alanine scan, Fig. 3 D) amounted to 3.3 µM.
As to “^125I-labeled Tyr21 1–35 polypeptide: 1–35 polypeptide labeled with 125I at Tyr 21”, in the test with human TAP1+2, the “TAP subunits labeled by cross-linking” value is listed as “only TAP1 crosslinks”.
As to “N-acetylated ICP47-1–53: ICP47-1–53 N-acetylated on the resin”, the “effect of N-acetylation on the ability to inhibit TAP” value with human TAP (human cell line Hmy2.C1R, compared with 1–53 polypeptide, Fig. 3 E) is on record as “no effect”.
Take “1–35 Tpa: 1–35-mer polypeptide with photoactivable phenylalanine analogue Tpa coupled to its NH2 terminus”: the “block of TAP function compared with the unmodified 1–35 polypeptide” value in the test with human TAP (data not shown) is given as “less efficiently”. The “TAP subunits labeled by cross-linking” value in the test with human TAP1+2 is “Both TAP1 and TAP2 subunits were photolabeled”.
